Results reported in ChEMBL document CHEMBL1240299, “C3-symmetric peptide scaffolds are functional mimetics of trimeric CD40L” (Nat Chem Biol, 2005).
Activity calls are given as the source filed them. The rule behind the calls is not given here. Non-standard residues stand in square brackets, D forms with d. Residues, ends and D or L forms follow the SMILES beside them. Groups on a side chain read outwards from the residue. Ahx = NCCCCCC(=O)O

Legend:
[1] = biological target: T1, Tumor necrosis factor receptor superfamily member 5 (Homo sapiens, UniProt P25942); test: Inhibition of recombinant human CD40L:mouse CD8 tail binding to human CD40 by surface plasmon resonance method
In short: (§1)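 hCD40:mIg was captured on an anti-mouse Ig chip. A fixed amount of soluble hCD40L:CD8 was premixed with increasing ligand concentrations, and the mixtures were injected at 25 °C in HBS-EP, 30 µl min⁻¹, 5 min association and 5 min dissociation. Regeneration was 50 mM HCl. Inhibition of CD40L binding was taken from reference-subtracted sensorgrams.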

[2] = tested on: D1; test: Induction of mouse D1 cell maturation assessed as CD80 expression at 5 to 10 uM after 48 hrs by flow cytometry in presence of 10 ug/ml LPS inhibitor polymyxin B; format: functional, cell-based
In short: (§2)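 D1 cells (2×10^5 ml⁻¹, 48 h preculture) were treated 48 h with inducers in fresh medium. Assays were also run with polymyxin B present to exclude LPS-driven activation, and LPS at 10 µg ml⁻¹ was the reference stimulus. Cells were harvested in PBS/EDTA and surface maturation markers were measured by flow cytometry.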

[3] = tested on: BL-41; test: Induction of apoptosis in CD40-positive human BL41 cells assessed as level of CD40 expression by mean fluorescence intensity; format: functional, cell-based
[4] = tested on: D1; test: Induction of mouse D1 cell maturation assessed as CD86 expression at 5 to 10 uM after 48 hrs by flow cytometry in presence of 10 ug/ml LPS inhibitor polymyxin B; format: functional, cell-based; in short: as §2
[5] = tested on: D1; test: Induction of mouse D1 cell maturation assessed as CD54 expression at 5 to 10 uM after 48 hrs by flow cytometry in presence of 10 ug/ml LPS inhibitor polymyxin B; format: functional, cell-based; in short: as §2
[6] = biological target: Tumor necrosis factor receptor superfamily member 10A (Homo sapiens) (UniProt O00220); test: Binding affinity to human TNF-related apoptosis-inducing ligand receptor 1 by surface plasmon resonance method
In short: (§3)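 TNFR:Fc fusion proteins were captured on an anti-Ig-coated CM5 chip at equivalent protein mass. An irrelevant IgG2a served as control surface. Ligands were injected at several concentrations at 25 °C in HBS-EP running buffer, pH 7.4, 30 µl min⁻¹ flow, 5 min association and 5 min dissociation, with 50 mM HCl regeneration. Reference-subtracted sensorgrams were fitted to binding models.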

[7] = tested on: BL-41; test: Induction of apoptosis in CD40-positive human BL41 cells assessed as decrease in reduction in DiOC6 dye uptake after DAPI staining by epifluorescence microscopy; format: functional, cell-based
[8] = tested on: D1; test: Induction of interleukin-12 production in mouse D1 cells by RT-PCR method; format: functional, cell-based
In short: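 D1 cells, precultured 48 h at 2×10^5 ml⁻¹, were given fresh medium containing inducers. After incubation, RNA was analysed by comparative RT-PCR for IL-12 p40 mRNA, with Gapdh as housekeeping control. LPS at 10 µg ml⁻¹ served as reference stimulus.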

[9] = biological target: T2, Tumor necrosis factor receptor superfamily member 1B (Homo sapiens) (UniProt P20333); test: Binding affinity to human Tumor necrosis factor receptor 2 by surface plasmon resonance method; in short: as §3
T2 sequence (whole entry): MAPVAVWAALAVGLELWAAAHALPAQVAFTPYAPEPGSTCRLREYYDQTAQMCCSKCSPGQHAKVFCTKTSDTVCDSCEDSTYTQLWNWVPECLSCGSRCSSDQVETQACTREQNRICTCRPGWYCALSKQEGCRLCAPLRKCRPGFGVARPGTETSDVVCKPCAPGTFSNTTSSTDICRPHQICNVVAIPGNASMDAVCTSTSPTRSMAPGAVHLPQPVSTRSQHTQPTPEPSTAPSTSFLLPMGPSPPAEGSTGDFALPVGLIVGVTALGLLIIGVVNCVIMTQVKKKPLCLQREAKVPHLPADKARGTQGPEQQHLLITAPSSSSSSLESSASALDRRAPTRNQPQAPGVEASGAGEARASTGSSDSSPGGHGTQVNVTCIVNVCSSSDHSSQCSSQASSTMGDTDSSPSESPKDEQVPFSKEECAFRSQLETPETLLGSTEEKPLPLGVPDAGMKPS

[10] = Activation of NF-kappaB pathway in mouse D1 cells assessed as increased degradation of IkappaBalpha protein by immunoblotting assay; format: functional, cell-based
In short: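 D1 dendritic cells grown in IMDM with 10% FBS and 30% NIH/3T3 supernatant as GM-CSF source; 2×10^5 cells ml⁻¹ precultured 48 h, then fresh medium with inducers added. Cells washed, harvested in PBS/2 mM EDTA, lysed and immunoblotted for IκBα, with actin as loading reference; IκBα/actin band intensity ratio reported.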

[11] = tested on: BL-41; test: Induction of apoptosis in CD40-positive human BL41 cells assessed as decrease in mitochondrial membrane potential after 16 hrs by mean fluorescence intensity; format: functional, cell-based
In short: (§4)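 BL41 Burkitt lymphoma cells in RPMI 1640 with 10% FBS were seeded at 5×10^5 ml⁻¹ and exposed to inducers at 37 °C (16 h). Apoptosis was read by flow cytometry, either as loss of DiOC₆(3) uptake (Δψm) or as annexin V–FITC/PI co-staining. Specific apoptosis % = (treated − control)×100/(100 − control). Values are means of three independent experiments.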

[12] = tested on: A20; test: Induction of apoptosis in mouse CD40-expressing mouse A20 cells assessed as decrease in mitochondrial membrane potential after 16 hrs by mean fluorescence intensity; format: functional, cell-based
In short: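 Mouse A20 lymphoma cells treated at 37 °C and analysed by flow cytometry for reduced DiOC₆(3) uptake (loss of mitochondrial membrane potential). Result given as percentage specific apoptosis relative to untreated control cells.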

[13] = biological target: T3, Tumor necrosis factor receptor superfamily member 17 (Mus musculus) (UniProt O88472); test: Binding affinity to mouse B-cell maturation protein by surface plasmon resonance method; in short: as §3
T3 sequence (whole entry): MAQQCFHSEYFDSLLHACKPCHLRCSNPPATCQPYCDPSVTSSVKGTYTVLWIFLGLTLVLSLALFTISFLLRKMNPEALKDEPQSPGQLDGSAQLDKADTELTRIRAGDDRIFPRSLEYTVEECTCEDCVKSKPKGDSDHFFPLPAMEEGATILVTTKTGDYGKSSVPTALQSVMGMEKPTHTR

[14] = biological target: T4, Tumor necrosis factor receptor superfamily member EDAR (Homo sapiens) (UniProt Q9UNE0); test: Binding affinity to human Ectodysplasin-A receptor by surface plasmon resonance method; in short: as §3
T4 sequence (whole entry): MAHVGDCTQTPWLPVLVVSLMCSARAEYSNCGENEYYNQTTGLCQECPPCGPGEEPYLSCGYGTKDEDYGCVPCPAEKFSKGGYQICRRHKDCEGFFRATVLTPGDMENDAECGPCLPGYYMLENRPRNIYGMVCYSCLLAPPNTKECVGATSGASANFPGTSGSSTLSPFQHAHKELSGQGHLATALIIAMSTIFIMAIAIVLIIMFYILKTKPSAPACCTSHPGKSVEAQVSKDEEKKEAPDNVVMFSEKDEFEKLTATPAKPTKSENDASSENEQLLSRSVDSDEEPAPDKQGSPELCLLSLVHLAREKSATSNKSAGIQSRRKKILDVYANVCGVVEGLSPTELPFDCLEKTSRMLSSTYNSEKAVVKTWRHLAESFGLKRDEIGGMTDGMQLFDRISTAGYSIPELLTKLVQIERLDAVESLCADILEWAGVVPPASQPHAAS

[15] = tested on: BL-41; test: Induction of apoptosis in CD40-positive human BL41 cells assessed as detection of phosphatidylserine expression using annexin V-FITC and propidium iodine staining by flow cytometry; format: functional, cell-based; in short: as §4
[16] = biological target: T5, Tumor necrosis factor receptor superfamily member 1A (Homo sapiens) (UniProt P19438); test: Binding affinity to human TNFR1 by surface plasmon resonance method; in short: as §3
T5 sequence (whole entry): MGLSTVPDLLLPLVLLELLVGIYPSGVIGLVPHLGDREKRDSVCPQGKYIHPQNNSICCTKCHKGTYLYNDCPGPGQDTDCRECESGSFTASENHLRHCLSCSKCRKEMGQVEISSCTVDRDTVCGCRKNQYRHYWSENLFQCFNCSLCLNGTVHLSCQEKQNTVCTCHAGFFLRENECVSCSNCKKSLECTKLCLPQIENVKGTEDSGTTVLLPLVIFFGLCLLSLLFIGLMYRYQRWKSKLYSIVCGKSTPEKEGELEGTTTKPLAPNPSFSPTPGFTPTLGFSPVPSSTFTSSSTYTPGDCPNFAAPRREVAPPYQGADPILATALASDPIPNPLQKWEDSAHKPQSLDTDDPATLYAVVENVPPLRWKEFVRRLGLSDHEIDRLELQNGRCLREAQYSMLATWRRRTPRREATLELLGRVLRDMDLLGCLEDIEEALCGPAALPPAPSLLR

[17] = biological target: Tumor necrosis factor receptor superfamily member 3 (Homo sapiens) (UniProt P36941); test: Binding affinity to human lymphotoxin beta receptor by surface plasmon resonance method
In short: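 TNFR:Fc fusion captured at 5 µl min⁻¹ on a CM5 chip precoated by amine coupling with rabbit anti-mouse Ig or goat anti-human Ig (~10,000 RU). Mimetics injected at several concentrations at 30 µl min⁻¹, 5 min association and 5 min dissociation, 25 °C, HBS-EP pH 7.4. Regeneration 30 s with 50 mM HCl. Control-channel sensorgrams subtracted and fitted to binding models.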

[18] = tested on: BL-41; test: Induction of apoptosis in CD40-positive human BL41 cells assessed as reduction in DiOC6 dye uptake after DAPI staining
[19] = biological target: T1, Tumor necrosis factor receptor superfamily member 5; test: Inhibition of recombinant human CD40L:mouse CD8 tail binding to human CD40 at 10 uM by surface plasmon resonance method; in short: as §1

T1 sequence (P25942 whole entry): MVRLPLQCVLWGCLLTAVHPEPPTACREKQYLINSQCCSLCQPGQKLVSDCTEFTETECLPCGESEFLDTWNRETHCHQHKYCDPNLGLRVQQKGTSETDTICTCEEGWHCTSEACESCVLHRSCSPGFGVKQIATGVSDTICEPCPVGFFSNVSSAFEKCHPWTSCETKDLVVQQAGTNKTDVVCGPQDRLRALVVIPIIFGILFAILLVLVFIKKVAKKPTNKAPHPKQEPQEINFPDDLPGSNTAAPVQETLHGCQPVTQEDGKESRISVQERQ
Chain of Tumor necrosis factor receptor superfamily member 10A (Homo sapiens) (O00220 whole entry, the tested form may be a part): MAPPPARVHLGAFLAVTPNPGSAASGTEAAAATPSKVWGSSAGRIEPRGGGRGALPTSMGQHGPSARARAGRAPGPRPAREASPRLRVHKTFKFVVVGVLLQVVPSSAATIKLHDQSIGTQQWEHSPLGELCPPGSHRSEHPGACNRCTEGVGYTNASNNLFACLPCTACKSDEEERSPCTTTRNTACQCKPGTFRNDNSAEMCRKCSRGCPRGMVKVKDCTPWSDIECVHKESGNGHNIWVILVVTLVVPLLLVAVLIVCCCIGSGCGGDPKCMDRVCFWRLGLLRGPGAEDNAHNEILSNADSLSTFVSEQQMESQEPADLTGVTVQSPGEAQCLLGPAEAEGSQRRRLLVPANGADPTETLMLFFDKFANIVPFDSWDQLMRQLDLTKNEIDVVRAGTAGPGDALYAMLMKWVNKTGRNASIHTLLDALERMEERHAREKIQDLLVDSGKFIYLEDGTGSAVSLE
Chain of Tumor necrosis factor receptor superfamily member 3 (Homo sapiens) (P36941 whole entry, the tested form may be a part): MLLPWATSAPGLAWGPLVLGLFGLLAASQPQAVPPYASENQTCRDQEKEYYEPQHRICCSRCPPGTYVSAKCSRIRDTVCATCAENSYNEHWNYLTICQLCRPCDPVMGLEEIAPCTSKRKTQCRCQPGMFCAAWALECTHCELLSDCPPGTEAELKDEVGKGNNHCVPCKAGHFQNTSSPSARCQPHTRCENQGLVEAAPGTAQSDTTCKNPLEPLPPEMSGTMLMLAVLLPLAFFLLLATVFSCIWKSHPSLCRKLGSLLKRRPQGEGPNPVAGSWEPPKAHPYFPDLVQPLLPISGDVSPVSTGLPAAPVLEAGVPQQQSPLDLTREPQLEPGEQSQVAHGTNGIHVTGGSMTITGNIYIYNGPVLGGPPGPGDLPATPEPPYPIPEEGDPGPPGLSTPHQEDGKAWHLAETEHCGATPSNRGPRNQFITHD

Structure (SMILES) | IC50 [1] [nM] | Activity [2] | Activity [3] | Activity [4] | Activity [5] | Activity [6] | Activity [7] | Activity [8] | Activity [9] | Activity [10] | Activity [11] | Activity [12] | Activity [13] | Activity [14] | Activity [15] | Activity [16] | Activity [17] | inhibition [1] | Activity [18] | inhibition [19] [%]
C[C@H]1NC(=O)[C@H](CCCCNC(=O)CCCCCNC(=O)[C@H](Cc2ccc(O)cc2)NC(=O)[C@H](Cc2ccc(O)cc2)NC(=O)CNC(=O)[C@@H](N)CCCCN)NC(=O)[C@@H](C)NC(=O)[C@H](CCCCNC(=O)CCCCCNC(=O)[C@H](Cc2ccc(O)cc2)NC(=O)[C@H](Cc2ccc(O)cc2)NC(=O)CNC(=O)[C@@H](N)CCCCN)NC(=O)[C@@H](C)NC(=O)[C@H](CCCCNC(=O)CCCCCNC(=O)[C@H](Cc2ccc(O)cc2)NC(=O)[C@H](Cc2ccc(O)cc2)NC(=O)CNC(=O)[C@@H](N)CCCCN)NC1=O (cyclo(K([Ahx-Tyr-Tyr-Gly-Lys])[dA]K([Ahx-Tyr-Tyr-Gly-Lys])[dA]K([Ahx-Tyr-Tyr-Gly-Lys])[dA])) | 78 | Active | Active | Active | Active | inactive | Active | Active | inactive | Active | Active | Active | inactive | inactive | Active | inactive | inactive | – | – | –
NCCCC[C@H](N)C(=O)NCC(=O)N[C@@H](Cc1ccc(O)cc1)C(=O)N[C@@H](Cc1ccc(O)cc1)C(=O)NCCCCCC(=O)O (H-KGYY[Ahx]-OH) | – | inactive | inactive | inactive | inactive | – | inactive | – | – | – | inactive | – | – | – | inactive | – | – | inactive | – | –
NCCCC[C@H](N)C(=O)NCC(=O)N[C@@H](Cc1ccc(O)cc1)C(=O)N[C@@H](Cc1ccc(O)cc1)C(=O)NCCCCCC(=O)NCCCC[C@@H]1CNC(=O)C[C@H](CCCCNC(=O)CCCCCNC(=O)[C@H](Cc2ccc(O)cc2)NC(=O)[C@H](Cc2ccc(O)cc2)NC(=O)CNC(=O)[C@@H](N)CCCCN)NC[C@H](CCCCNC(=O)CCCCCNC(=O)[C@H](Cc2ccc(O)cc2)NC(=O)[C@H](Cc2ccc(O)cc2)NC(=O)CNC(=O)[C@@H](N)CCCCN)NC(=O)C1 | 50 | – | Active | – | – | – | Active | – | – | – | Active | – | – | – | Active | – | – | – | Active | –
C[C@H]1NC(=O)[C@H](CCCCN)NC(=O)[C@@H](C)NC(=O)[C@H](CCCCN)NC(=O)[C@@H](C)NC(=O)[C@H](CCCCN)NC1=O | – | inactive | inactive | inactive | inactive | – | inactive | – | – | – | inactive | – | – | – | inactive | – | – | inactive | – | –
C[C@@H](NC(=O)[C@H](CCCCNC(=O)CCCCCNC(=O)[C@H](Cc1ccc(O)cc1)NC(=O)[C@H](Cc1ccc(O)cc1)NC(=O)CNC(=O)[C@@H](N)CCCCN)NC(=O)[C@@H](C)NC(=O)[C@H](CCCCNC(=O)CCCCCNC(=O)[C@H](Cc1ccc(O)cc1)NC(=O)[C@H](Cc1ccc(O)cc1)NC(=O)CNC(=O)[C@@H](N)CCCCN)NC(=O)[C@@H](C)NC(=O)[C@@H](N)CCCCNC(=O)CCCCCNC(=O)[C@H](Cc1ccc(O)cc1)NC(=O)[C@H](Cc1ccc(O)cc1)NC(=O)CNC(=O)[C@@H](N)CCCCN)C(=O)O | – | inactive | inactive | inactive | inactive | – | inactive | – | – | – | inactive | – | – | – | inactive | – | – | inactive | – | –
NCCCC[C@H](N)C(=O)NCC(=O)N[C@@H](Cc1ccc(O)cc1)C(=O)N[C@@H](Cc1ccc(O)cc1)C(=O)NCCCCCC(=O)NCCCOCC(COCCCNC(=O)CCCCCNC(=O)[C@H](Cc1ccc(O)cc1)NC(=O)[C@H](Cc1ccc(O)cc1)NC(=O)CNC(=O)[C@@H](N)CCCCN)(COCCCNC(=O)CCCCCNC(=O)[C@H](Cc1ccc(O)cc1)NC(=O)[C@H](Cc1ccc(O)cc1)NC(=O)CNC(=O)[C@@H](N)CCCCN)NC(=O)CCC(N)=O | > 10000 | – | inactive | – | – | – | inactive | – | – | – | inactive | – | – | – | inactive | – | – | – | – | 20
